What is called Cmax is the maximum level reached in the sampled fluid or tissue. A word on the half-life: it is the time needed for the level to fall by half in the phase considered. For orientation: Vd means the apparent volume that relates the amount in the body to the concentration in plasma or blood. A word on the Tmax: it is the time at which the peak concentration occurs. In general, clearance refers to the volume of plasma or blood freed of the substance per unit of time. By AUC(0-inf) is commonly meant total exposure, with the tail of the curve extrapolated. As a reminder, the bioavailability is dose-corrected exposure relative to a reference, in per cent. Broadly, the EC50 is the midpoint of the concentration-response curve.

Bounds are passed on as bounds.

Sphingosine 1-phosphate receptor 3, sequence (Q99500 whole entry): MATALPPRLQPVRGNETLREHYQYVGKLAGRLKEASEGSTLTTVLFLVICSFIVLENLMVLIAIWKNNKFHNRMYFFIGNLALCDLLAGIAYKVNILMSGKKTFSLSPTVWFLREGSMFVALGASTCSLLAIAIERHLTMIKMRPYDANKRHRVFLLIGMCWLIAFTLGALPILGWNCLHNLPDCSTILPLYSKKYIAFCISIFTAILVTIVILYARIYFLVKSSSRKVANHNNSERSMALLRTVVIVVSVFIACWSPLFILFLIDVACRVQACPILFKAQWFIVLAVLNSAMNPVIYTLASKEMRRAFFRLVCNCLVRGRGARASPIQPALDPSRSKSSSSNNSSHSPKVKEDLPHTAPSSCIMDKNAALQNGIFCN

Test system in the first series: not listed separately
Briefly: Cmax in cynomolgus monkey at 0.5 mg/kg, po. It counts as ADME, organism-based, Macaca fascicularis. Further details: dose 0.5 mg/kg, route oral. The following applies: in vivo. The essentials: (§1)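 Single oral dose in Lewis rats (n = 4) or cynomolgus monkeys (n = 2), with plasma parameters derived. Bioavailability was calculated against iv dosing at 1.0 mg/kg in rats (n = 2) and 0.5 mg/kg in monkeys (n = 2).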
`CCc1cc(-c2cnc(-c3ccc(CN4CC(C(=O)O)C4)nc3CC)s2)ccc1OC(C)C` had a maximum concentration (Cmax) of 150 ng/mL.

Test system in another series: not listed separately
Nature of the series: Half life in cynomolgus monkey at 1 mg/kg, po. It counts as ADME, organism-based, Macaca fascicularis. Also noted: dose 1 mg/kg, route oral. The following applies: in vivo. The essentials: as §1
As for `CCc1cc(CN2CC(C(=O)O)C2)sc1-c1ncc(-c2ccc(OC(C)C)c(C)c2)s1`, the half-life was 7.2 h.

Test system in another series: not listed separately
Nature of the series: Half life in Lewis rat at 3 mg/kg, po. It counts as ADME, organism-based. Also noted: dose 3 mg/kg, route oral. The conditions noted are these: in vivo. The essentials:
as §1
`CCc1cc(CN2CC(C(=O)O)C2)sc1-c1ncc(-c2ccc(OC(C)C)c(C)c2)s1` had a half-life of 11.5 h.

The next series has as its system Rattus norvegicus. Briefly: Drug metabolism in po dosed rat plasma assessed as formation of 4-phenoxy benzoic acid. The following applies: in vivo. Type of series: ADME, organism-based.
Consider `CCc1cc(CN2CC(C(=O)O)C2)sc1-c1noc(-c2ccc(Oc3ccccc3)cc2)n1`, for which the Drug metabolism result is given as “Active”.

Test system in a further series: not listed separately
Nature of the series: Stability of the compound in presence of enterobacteria from monkey feces contents under anaerobic condition at 3 to 30 uM after 24 hrs.
Conditions: not given
Type of series: ADME, tissue-based. The essentials: (§2)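 Compound solutions at 3.0 and 30 µM were exposed to anaerobic enterobacterial culture fluid from rat cecal contents or monkey feces, grown in prereduced PYF broth, with broth alone as control. Percent compound remaining was traced at 24 and 48 h.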
`CCc1cc(CN2CC(C(=O)O)C2)sc1-c1noc(-c2ccc(Oc3ccccc3)cc2)n1`: the Stability entry is “Unstable”.
On to `CCc1cc(CN2CC(C(=O)O)C2)sc1-c1ncc(-c2ccc(OC(C)C)c(C)c2)s1`, for which the Stability result was “Stable”.

Test system in a further series: not listed separately
Briefly: Stability of the compound in presence of enterobacteria from rat cecal contents under anaerobic condition at 3 to 30 uM after 24 hrs. Type of series: ADME.
Conditions: not given
The essentials: as §2
As for `CCc1cc(CN2CC(C(=O)O)C2)sc1-c1noc(-c2ccc(Oc3ccccc3)cc2)n1`, the Stability entry is reported as “Unstable”.
For `CCc1cc(CN2CC(C(=O)O)C2)sc1-c1ncc(-c2ccc(OC(C)C)c(C)c2)s1`, the Stability result is “Stable”.

Test system in a further series: not listed separately
Briefly: Stability of the compound in presence of enterobacteria from monkey feces contents under anaerobic condition at 3 to 30 uM after 48 hrs. Type of series: ADME, tissue-based.
Conditions: not given
The essentials:
as §2
Consider `CCc1cc(CN2CC(C(=O)O)C2)sc1-c1noc(-c2ccc(Oc3ccccc3)cc2)n1`, for which the Stability entry is on record as “Unstable”.
On to `CCc1cc(CN2CC(C(=O)O)C2)sc1-c1ncc(-c2ccc(OC(C)C)c(C)c2)s1`, for which the Stability result was “Stable”.

Test system in a further series: not listed separately
Nature of the series: Volume of distribution in cynomolgus monkey at 0.5 mg/kg, iv. The following applies: in vivo. It counts as ADME, organism-based, Macaca fascicularis. Further details: dose 0.5 mg/kg, route intravenous. The essentials:
(§3)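 Single iv administration to Lewis rats at 1.0 mg/kg (n = 2) or cynomolgus monkeys at 0.5 mg/kg (n = 2), with clearance and volume of distribution derived.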
On to `CCc1cc(-c2cnc(-c3ccc(CN4CC(C(=O)O)C4)nc3CC)s2)ccc1OC(C)C`, for which the Vd is 1.46 L/kg.
Still for that read-out and setting: the same measure for `CCc1cc(CN2CC(C(=O)O)C2)sc1-c1ncc(-c2ccc(OC(C)C)c(C)c2)s1`: 0.89 L/kg.

Test system in a further series: not listed separately
Briefly: Tmax in cynomolgus monkey at 1 mg/kg, po. It counts as ADME, organism-based, Macaca fascicularis. Also noted: dose 1 mg/kg, route oral. The conditions noted are these: in vivo. The essentials:
as §1
Turning to `CCc1cc(CN2CC(C(=O)O)C2)sc1-c1ncc(-c2ccc(OC(C)C)c(C)c2)s1`, the Tmax was found to be 4 h.

Test system in a further series: not listed separately
Nature of the series: Clearance in Lewis rat at 1 mg/kg, iv. It counts as ADME, organism-based. Further details: dose 1 mg/kg, route intravenous. The following applies: in vivo. The essentials:
as §3
On to `CCc1cc(CN2CC(C(=O)O)C2)sc1-c1ncc(-c2ccc(OC(C)C)c(C)c2)s1`, for which the clearance came to 6.72 mL/min/kg.

Test system in the next series: not listed separately
Briefly: Cmax in Lewis rat at 3 mg/kg, po. Type of series: ADME, organism-based. Also noted: dose 3 mg/kg, route oral. The following applies: in vivo. The essentials:
as §1
Molecule `CCc1cc(CN2CC(C(=O)O)C2)sc1-c1ncc(-c2ccc(OC(C)C)c(C)c2)s1` showed a Cmax of 340 ng/mL.

Test system in a further series: not listed separately
Nature of the series: AUC (0 to infinity) in cynomolgus monkey at 0.5 mg/kg, po. Further details: time infinity, dose 0.5 mg/kg, route oral. The conditions noted are these: plasma. Type of series: ADME, organism-based, Macaca fascicularis. The essentials: as §1
In turn, `CCc1cc(-c2cnc(-c3ccc(CN4CC(C(=O)O)C4)nc3CC)s2)ccc1OC(C)C` yielded an AUC(0-inf) of 3730 ng·h/mL.

Test system in another series: not listed separately
Briefly: Oral bioavailability in Lewis rat at 3 mg/kg. The conditions noted are these: in vivo. It counts as ADME, organism-based. The essentials:
as §1
Molecule `CCc1cc(CN2CC(C(=O)O)C2)sc1-c1ncc(-c2ccc(OC(C)C)c(C)c2)s1` returned a bioavailability of 70.6%.

Test system in the next series: not listed separately
Briefly: Tmax in Lewis rat at 3 mg/kg, po. The conditions noted are these: in vivo. Type of series: ADME, organism-based. Also noted: dose 3 mg/kg, route oral. The essentials: as §1
For `CCc1cc(CN2CC(C(=O)O)C2)sc1-c1ncc(-c2ccc(OC(C)C)c(C)c2)s1`, the Tmax turned out to be 5 h.

Test system in another series: not listed separately
Nature of the series: Oral bioavailability in cynomolgus monkey at 1 mg/kg. Type of series: ADME, organism-based, Macaca fascicularis. The following applies: in vivo. The essentials:
as §1
With `CCc1cc(CN2CC(C(=O)O)C2)sc1-c1ncc(-c2ccc(OC(C)C)c(C)c2)s1`, the bioavailability was greater than 90%.

Test system in the next series: not listed separately
Briefly: AUC (0 to infinity) in Lewis rat at 3 mg/kg, po. It counts as ADME, organism-based. Also noted: dose 3 mg/kg, route oral, time infinity. The conditions noted are these: plasma. The essentials: as §1
Turning to `CCc1cc(CN2CC(C(=O)O)C2)sc1-c1ncc(-c2ccc(OC(C)C)c(C)c2)s1`, the AUC(0-inf) came to 5140 ng·h/mL.

Test system in the next series: not listed separately
Briefly: Tmax in cynomolgus monkey at 0.5 mg/kg, po. Type of series: ADME, organism-based, Macaca fascicularis. Also noted: dose 0.5 mg/kg, route oral. The conditions noted are these: in vivo. The essentials: as §1
`CCc1cc(-c2cnc(-c3ccc(CN4CC(C(=O)O)C4)nc3CC)s2)ccc1OC(C)C`: the Tmax was determined as 5 h.

Another series concerns the target Sphingosine 1-phosphate receptor 3 (Homo sapiens, UniProt Q99500). Nature of the series: Agonist activity at human S1P3 receptor by [S35]GTPgammaS binding assay. Type of series: functional.
Conditions: not given
The essentials: (§4)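 GTPγS binding at human S1P1 and S1P3 receptors. EC50 is the mean of two experimental determinations.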
A general note: GTPγS is a poorly hydrolysed GTP analogue; its binding reports G protein activation.
Take `CCc1cc(CN2CC(C(=O)O)C2)sc1-c1noc(-c2ccc(Oc3ccccc3)cc2)n1`: the EC50 was greater than 20000 nM.
Regarding `CCc1cc(-c2cnc(-c3ccc(CN4CC(C(=O)O)C4)nc3CC)s2)ccc1OC(C)C`, the EC50 was greater than 20000 nM.
The molecule `CCc1cc(CN2CC(C(=O)O)C2)sc1-c1ncc(-c2ccc(OC(C)C)c(C)c2)s1` showed an EC50 greater than 20000 nM.

Test system in another series: not listed separately
Nature of the series: AUC (0 to infinity) in cynomolgus monkey at 1 mg/kg, po. Type of series: ADME, organism-based, Macaca fascicularis. The following applies: plasma. Further details: time infinity, dose 1 mg/kg, route oral. The essentials: as §1
`CCc1cc(CN2CC(C(=O)O)C2)sc1-c1ncc(-c2ccc(OC(C)C)c(C)c2)s1` came in with an area under the curve AUC(0-inf) of 8690 ng·h/mL.

Test system in the next series: not listed separately
Nature of the series: Half life in cynomolgus monkey at 0.5 mg/kg, po. Type of series: ADME, organism-based, Macaca fascicularis. Further details: dose 0.5 mg/kg, route oral. The following applies: in vivo. The essentials:
as §1
`CCc1cc(-c2cnc(-c3ccc(CN4CC(C(=O)O)C4)nc3CC)s2)ccc1OC(C)C`: the half-life is 16.7 h.

The subject of the next series is Rattus norvegicus. Briefly: Immunosuppressive activity in po dosed LEW rat transplanted with spleen cells of WKAH rat assessed as inhibition of enlargement of draining popliteal lymph node administered qd for 4 days. It counts as functional. The conditions noted are these: 96 h, read-out: ID50 (the source's name). The essentials: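 Spleen cells from WKAH rats were injected into the footpads of LEW rats to induce draining popliteal lymph node enlargement. Dosing was oral, once daily for four days from the day of cell injection (day 0). Lymph node weight was measured on day 4. Values are the mean of five rats; ID50 is derived from at least three doses.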
In the case of `CCc1cc(CN2CC(C(=O)O)C2)sc1-c1noc(-c2ccc(Oc3ccccc3)cc2)n1`, the ED50 was 0.41 mg/kg.
On the same count and under the same terms, for `CCc1cc(-c2cnc(-c3ccc(CN4CC(C(=O)O)C4)nc3CC)s2)ccc1OC(C)C` the value was 0.49 mg/kg; for `CCc1cc(CN2CC(C(=O)O)C2)sc1-c1ncc(-c2ccc(OC(C)C)c(C)c2)s1`, 0.07 mg/kg.

Test system in a further series: not listed separately
Briefly: Oral bioavailability in cynomolgus monkey at 0.5 mg/kg. The following applies: in vivo. Type of series: ADME, organism-based, Macaca fascicularis. The essentials:
as §1
Consider `CCc1cc(-c2cnc(-c3ccc(CN4CC(C(=O)O)C4)nc3CC)s2)ccc1OC(C)C`, for which the bioavailability turned out to be 75.4%.

Test system in a further series: not listed separately
Briefly: Cmax in cynomolgus monkey at 1 mg/kg, po. It counts as ADME, organism-based, Macaca fascicularis. The following applies: in vivo. Further details: dose 1 mg/kg, route oral. The essentials: as §1
Regarding `CCc1cc(CN2CC(C(=O)O)C2)sc1-c1ncc(-c2ccc(OC(C)C)c(C)c2)s1`, the peak level (Cmax) was 630 ng/mL.

Test system in a further series: not listed separately
Nature of the series: Volume of distribution in Lewis rat at 1 mg/kg, iv. Type of series: ADME, organism-based. The conditions noted are these: in vivo. Further details: dose 1 mg/kg, route intravenous. The essentials:
as §3
The molecule `CCc1cc(CN2CC(C(=O)O)C2)sc1-c1ncc(-c2ccc(OC(C)C)c(C)c2)s1` registered a Vd of 5.37 L/kg.

Test system in a further series: not listed separately
Briefly: Clearance in cynomolgus monkey at 0.5 mg/kg, iv. Type of series: ADME, organism-based, Macaca fascicularis. Further details: dose 0.5 mg/kg, route intravenous. The following applies: in vivo. The essentials: as §3
Molecule `CCc1cc(-c2cnc(-c3ccc(CN4CC(C(=O)O)C4)nc3CC)s2)ccc1OC(C)C` had a clearance of 1.75 mL/min/kg.
As for `CCc1cc(CN2CC(C(=O)O)C2)sc1-c1ncc(-c2ccc(OC(C)C)c(C)c2)s1`, the clearance stood at 2 mL/min/kg.

Another series deals with Sphingosine 1-phosphate receptor 1 (Homo sapiens, UniProt P21453). Briefly: Agonist activity at human S1P1 receptor by [S35]GTPgammaS binding assay. Type of series: functional.
Sphingosine 1-phosphate receptor 1, sequence (P21453 whole entry): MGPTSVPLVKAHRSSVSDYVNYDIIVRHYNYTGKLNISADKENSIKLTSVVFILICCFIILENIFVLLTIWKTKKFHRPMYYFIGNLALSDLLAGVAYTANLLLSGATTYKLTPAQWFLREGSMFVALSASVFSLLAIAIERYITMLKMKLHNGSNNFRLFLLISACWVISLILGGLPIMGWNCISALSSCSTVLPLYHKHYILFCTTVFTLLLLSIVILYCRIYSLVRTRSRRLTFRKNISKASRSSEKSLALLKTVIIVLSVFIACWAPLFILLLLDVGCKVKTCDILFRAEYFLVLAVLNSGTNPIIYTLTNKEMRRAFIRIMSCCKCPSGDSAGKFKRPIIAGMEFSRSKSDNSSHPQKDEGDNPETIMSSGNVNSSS
Conditions: not given
The essentials:
as §4
In turn, `CCc1cc(-c2cnc(-c3ccc(CN4CC(C(=O)O)C4)nc3CC)s2)ccc1OC(C)C` returned a concentration for a half-maximal effect (EC50) of 4 nM.
In turn, `CCc1cc(CN2CC(C(=O)O)C2)sc1-c1ncc(-c2ccc(OC(C)C)c(C)c2)s1` registered an EC50 of 3.4 nM.

Test system in another series: not listed separately
Briefly: Stability of the compound in presence of enterobacteria from rat cecal contents under anaerobic condition at 3 to 30 uM after 48 hrs. It counts as ADME.
Conditions: not given
The essentials: as §2
For the molecule `CCc1cc(CN2CC(C(=O)O)C2)sc1-c1noc(-c2ccc(Oc3ccccc3)cc2)n1`, the Stability entry was “Unstable”.
For `CCc1cc(CN2CC(C(=O)O)C2)sc1-c1ncc(-c2ccc(OC(C)C)c(C)c2)s1`, the Stability entry is “Stable”.

For the origin of these results see ChEMBL document CHEMBL2021897, “Synthesis and SAR of 1,3-thiazolyl thiophene and pyridine derivatives as potent, orally active and S1P₃-sparing S1P₁ agonists” (Bioorg Med Chem Lett, 2012).
